Assay results from ChEMBL document CHEMBL3352202 (J Med Chem, 2014).

How the values were obtained:
A-375 = experiment: Antiproliferative activity against human A375 cells after 96 hrs by SRB assay; format: functional, cell-based; conditions: A-375, 96 h
DU-145 = experiment: Antiproliferative activity against human DU145 cells after 96 hrs by SRB assay; format: functional, cell-based; conditions: DU-145, 96 h
How it was run: (§1)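 Prostate cancer lines were exposed to compound for 96 h, with cell growth read by sulforhodamine B staining. Results are IC50 ± SEM.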

[1] = Antiproliferative activity against human PC3 cells after 96 hrs by SRB assay; format: functional, cell-based; conditions: PC-3, 96 h; how it was run: as §1
LNCaP = experiment: Antiproliferative activity against human LNCAP cells after 96 hrs by SRB assay; format: functional, cell-based; how it was run: as §1
[2] = Antiproliferative activity against human PPC1 cells after 96 hrs by SRB assay; format: functional, cell-based; conditions: PPC-1, 96 h; how it was run: as §1
Tubulin (Bos taurus) [3] = biological target: T1, Tubulin (Bos taurus) (UniProt Q6B856+Q862L2+Q862F3); experiment: Inhibition of bovine brain tubulin polymerization at 5 uM for 20 mins by spectrophotometry
How it was run: (§2)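 Bovine brain tubulin (0.4 mg, >97% pure) in general tubulin buffer pH 6.9 (80 mM PIPES, 2.0 mM MgCl2, 0.5 mM EGTA, 1 mM GTP) with compound at 5 or 10 μM, 37 °C. A340 was read each minute for 20 min, and percent inhibition was taken relative to vehicle.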

Tubulin (Bos taurus) [4] = biological target: T1, Tubulin (Bos taurus); experiment: Inhibition of bovine brain tubulin polymerization at 10 uM for 20 mins by spectrophotometry; how it was run: as §2
[5] = Antiproliferative activity against mouse B16-F1 cells after 96 hrs by SRB assay; format: functional, cell-based; conditions: B16-F1, 96 h
Liver microsome [6] = experiment: Half life in rat liver microsomes at 0.5 uM by LC-MS/MS analysis
Liver microsome [7] = experiment: Half life in human liver microsomes at 0.5 uM by LC-MS/MS analysis
Liver = experiment: Half life in mouse liver microsomes at 0.5 uM by LC-MS/MS analysis

SMILES	IC50 (A-375) [nM]	IC50 (DU-145) [nM]	IC50 (LNCaP) [nM]	inhibition (Tubulin (Bos taurus) [3]) [%]	inhibition (Tubulin (Bos taurus) [4]) [%]	t1/2 (Liver microsome [6]) [min]	t1/2 (Liver microsome [7]) [min]	t1/2 (Liver) [min]	IC50 [1] [nM]	IC50 [2] [nM]	IC50 [5] [nM]
COc1cc(-c2cccc3[nH]c(-c4c[nH]c5ccccc45)nc23)cc(OC)c1OC	600	4200	800						900	1300	
COc1cc(-c2cccc3[nH]c(-c4ccc5[nH]ccc5c4)nc23)cc(OC)c1OC	25	57	28	30	60				22	20	
COc1cc(C(=O)c2csc(-c3ccccc3)n2)cc(OC)c1OC(=O)C(F)(F)F	22200	> 10000	> 10000						> 10000	> 10000	8900
COCOc1c(OC)cc(C(=O)c2csc(-c3ccccc3)n2)cc1OC	20	112	31			9.7	7.8	4	17	22	19
COc1cc(-c2cccc3[nH]c(-c4n[nH]c5ccccc45)nc23)cc(OC)c1OC	1100	4000	1600						800	1000	
COc1cc(C(=O)c2csc(-c3ccccc3)n2)cc(OC)c1OC									21	43	55
COc1cc(-c2nccc3[nH]c(-c4ccc5[nH]ccc5c4)nc23)cc(OC)c1OC	5		5	33	81	30.4	45.3	19.7	6	42	
COc1cc(C(=O)c2csc(-c3ccccc3)n2)cc(OC)c1OCCN1C(=O)c2ccccc2C1=O	3100	600	1400						> 10000	600	1300
COc1cc(C(=O)c2csc(-c3ccccc3)n2)cc(OC)c1OCc1ccccc1	> 10000	> 10000	> 10000						> 10000	> 10000	10600
COc1cc(C(=O)c2csc(Nc3ccccc3)n2)cc(OC)c1OC	28	71	28						21	43	65

The next lines start with results.

IC50 (A-375) [nM]	IC50 (DU-145) [nM]	IC50 (LNCaP) [nM]	inhibition (Tubulin (Bos taurus) [3]) [%]	inhibition (Tubulin (Bos taurus) [4]) [%]	t1/2 (Liver microsome [6]) [min]	t1/2 (Liver microsome [7]) [min]	t1/2 (Liver) [min]	SMILES	IC50 [1] [nM]	IC50 [2] [nM]	IC50 [5] [nM]
	7800	2100						COc1cc(-c2cccc3[nH]c(-c4ccccc4)nc23)cc(OC)c1OC	2400	2100	
10800	> 10000	> 10000						COc1cc(C(=O)c2csc(-c3ccccc3)n2)cc(OC)c1OC(=O)CCl	> 10000	> 10000	3200
527	464	117						COc1cc(C(=O)c2csc(-c3ccccc3)n2)cc(OC)c1OCCN	158	184	142
25	24	13						COc1cc(C(=O)c2csc(Nc3ccc4[nH]ccc4c3)n2)cc(OC)c1OC	12	15	84
> 30000	> 30000	> 30000						COc1cc(C(=O)c2c[nH]c(Nc3ccccc3)n2)cc(OC)c1OC	> 30000	> 30000	> 30000
